Calls of active or inactive are those of the source. The calls are words filed in the database; no cut-off is given here.
Tests used:
Vasopressin V1b receptor = target: T1, Vasopressin V1b receptor (Homo sapiens, UniProt P47901); assay: Displacement of [3H]-AVP from human V1b receptor after […] by liquid scintillation counting
T1 sequence (P47901 whole entry): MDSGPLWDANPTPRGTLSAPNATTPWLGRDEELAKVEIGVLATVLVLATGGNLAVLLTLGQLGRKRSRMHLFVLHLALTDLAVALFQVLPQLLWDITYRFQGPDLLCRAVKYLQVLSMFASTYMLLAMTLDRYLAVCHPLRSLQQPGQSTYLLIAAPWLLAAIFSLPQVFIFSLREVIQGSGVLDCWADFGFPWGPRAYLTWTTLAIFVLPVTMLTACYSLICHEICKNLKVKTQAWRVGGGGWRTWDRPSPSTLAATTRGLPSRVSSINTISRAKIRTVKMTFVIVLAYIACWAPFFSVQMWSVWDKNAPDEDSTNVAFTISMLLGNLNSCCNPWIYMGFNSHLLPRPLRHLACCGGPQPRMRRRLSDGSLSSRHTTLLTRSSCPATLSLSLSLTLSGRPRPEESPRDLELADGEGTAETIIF

[1] = target: Vasopressin V1a receptor (Microtus ochrogaster) (UniProt Q9WTV9); assay: Binding affinity to prairie vole ventral pallidum vasopressin V1A receptor by autoradiography; settings: tested as the 125I-labelled form
Method in brief: (§1)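 Prairie vole brain cryosections (20 μm, PFC through NAcc and VP) were thawed, dipped in 0.1% paraformaldehyde in PBS pH 7.4 and rinsed in 50 mM Tris pH 7.4. They were incubated 1 h with 50 pM 125I-LVA plus competitor at 0 or 10−10 to 10−5 M, then washed in Tris/2% MgCl2 pH 7.4. Film exposure was 72 h against 125I standards. Ki came from competition curves; sections from six animals.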

Vasopressin V1a receptor [2] = target: Vasopressin V1a receptor (Microtus ochrogaster, UniProt Q9WTV9); assay: Displacement of [125I]-LVA from prairie vole vasopressin V1A receptor after 72 hrs; method in brief: as §1
[3] = Octanol-water partition coefficient, log P of the compound at 5 to 10 uCi at pH 7.4 after 3 mins; type: physicochemical
Method in brief: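 About 5–10 μCi radioligand was shaken 3 min in 5 ml 0.1 M sodium phosphate pH 7.4 and 10 ml octanol. 2 ml octanol aliquots were re-partitioned against 2 ml fresh buffer by vortexing 7 min, then centrifuged at 20,000×g for 5 min. 0.5 ml of each layer was gamma-counted, and average counts gave logP7.4.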

Vasopressin V2 receptor = Vasopressin V2 receptor (Homo sapiens, UniProt P30518); assay: Displacement of [3H]-AVP from human vasopressin V2 receptor after […] by liquid scintillation counting
Oxytocin receptor = target: T2, Oxytocin receptor (Homo sapiens, UniProt P30559); assay: Displacement of [3H]oxytocin from human oxytocin receptor after […] by liquid scintillation counting
T2 sequence (P30559 whole entry): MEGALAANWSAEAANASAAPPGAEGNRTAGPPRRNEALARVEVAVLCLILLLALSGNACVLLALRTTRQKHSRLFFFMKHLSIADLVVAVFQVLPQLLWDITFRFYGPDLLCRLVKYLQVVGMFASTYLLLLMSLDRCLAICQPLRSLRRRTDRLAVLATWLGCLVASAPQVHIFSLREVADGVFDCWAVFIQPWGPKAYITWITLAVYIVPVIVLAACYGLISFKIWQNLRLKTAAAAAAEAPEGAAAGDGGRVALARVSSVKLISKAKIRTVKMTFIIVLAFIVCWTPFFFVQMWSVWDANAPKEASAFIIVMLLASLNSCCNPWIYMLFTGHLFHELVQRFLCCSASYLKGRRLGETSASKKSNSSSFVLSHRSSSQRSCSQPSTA

Vasopressin V1a receptor [4] = target: Vasopressin V1a receptor (Homo sapiens, UniProt P37288); assay: Displacement of [3H]-AVP from human V1A receptor after […] by liquid scintillation counting
Brain [5] = assay: Drug uptake in Sprague-Dawley rat brain at 295 uCi. iv after 5 mins by PET imaging; type: ADME, organism-based; settings: in vivo
Method in brief: (§2)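 Female Sprague–Dawley rats got estradiol benzoate 10–12 μg sc in sesame oil daily for 3 days to up-regulate OTR. They were anesthetised with ketamine/xylazine 100/10 mg/kg ip, and 200–300 μCi radioligand was injected via tail vein catheter. MicroPET brain scans began at injection (90 min 18F, 45 min 11C) after a 7 min Co-57 transmission scan. Frames were summed and whole-brain time-activity curves plotted.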

Thyroid gland [6] = assay: Drug uptake in iv dosed Sprague-Dawley rat thyroid assessed as per organ after 30 mins; type: ADME, organism-based; settings: in vivo, 0.5 h
Method in brief: (§3)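 Female Sprague–Dawley rats (180–200 g), fed ad libitum, were anesthetised with im ketamine/xylazine. Radioligand was given iv via tail vein in 0.1–0.2 ml 10% ethanol/saline. Animals were killed at 15, 30, 60 or 120 min and the thyroid was counted by gamma counter with dose standards. Counts were decay-corrected and given as percent injected dose per organ; n = 4, or 3 where noted.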

Thyroid gland [7] = assay: Drug uptake in iv dosed Sprague-Dawley rat thyroid assessed as per organ after 60 mins; type: ADME, organism-based; settings: in vivo, 1 h; method in brief: as §3
Thyroid gland [8] = assay: Drug uptake in iv dosed Sprague-Dawley rat thyroid assessed as per organ after 120 mins; type: ADME, organism-based; settings: in vivo, 2 h; method in brief: as §3
Thyroid gland [9] = assay: Drug uptake in iv dosed Sprague-Dawley rat thyroid assessed as per organ after 15 mins; type: ADME, organism-based; settings: in vivo, 0.25 h; method in brief: as §3
[10] = Chemical stability of the compound in 10 % ethanol assessed as remaining radioactivity; type: physicochemical
Brain [11] = assay: Drug uptake in Sprague-Dawley rat brain at 277 uCi, iv after 45 mins by PET imaging; type: ADME, organism-based; settings: in vivo, 0.75 h; method in brief: as §2

Chain of Vasopressin V1a receptor (Homo sapiens, UniProt P37288) (P37288 whole entry): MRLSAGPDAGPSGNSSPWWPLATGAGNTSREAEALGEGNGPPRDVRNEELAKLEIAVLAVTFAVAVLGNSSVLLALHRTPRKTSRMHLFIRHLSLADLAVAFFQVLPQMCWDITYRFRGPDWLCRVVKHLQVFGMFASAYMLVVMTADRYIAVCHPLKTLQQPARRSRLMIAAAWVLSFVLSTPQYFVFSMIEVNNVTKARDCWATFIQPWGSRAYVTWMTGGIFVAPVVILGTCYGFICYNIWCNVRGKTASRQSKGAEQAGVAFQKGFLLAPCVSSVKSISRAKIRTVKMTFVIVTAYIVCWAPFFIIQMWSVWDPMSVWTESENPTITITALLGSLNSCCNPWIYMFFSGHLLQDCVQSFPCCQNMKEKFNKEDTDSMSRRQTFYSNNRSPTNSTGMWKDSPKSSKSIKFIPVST
Chain of Vasopressin V1a receptor (Microtus ochrogaster, UniProt Q9WTV9) (Q9WTV9 whole entry): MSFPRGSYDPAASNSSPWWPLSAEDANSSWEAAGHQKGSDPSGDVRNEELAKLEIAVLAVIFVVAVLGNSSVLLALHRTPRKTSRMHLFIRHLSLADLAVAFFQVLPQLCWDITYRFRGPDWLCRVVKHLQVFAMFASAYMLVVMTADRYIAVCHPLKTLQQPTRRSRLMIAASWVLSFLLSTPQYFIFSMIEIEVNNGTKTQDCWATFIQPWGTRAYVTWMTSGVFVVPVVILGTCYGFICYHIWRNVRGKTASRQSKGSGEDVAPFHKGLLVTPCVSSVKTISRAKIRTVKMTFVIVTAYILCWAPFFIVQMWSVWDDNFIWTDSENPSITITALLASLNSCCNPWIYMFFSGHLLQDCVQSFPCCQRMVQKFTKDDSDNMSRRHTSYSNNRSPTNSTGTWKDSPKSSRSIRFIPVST
Chain of Vasopressin V2 receptor (P30518 whole entry): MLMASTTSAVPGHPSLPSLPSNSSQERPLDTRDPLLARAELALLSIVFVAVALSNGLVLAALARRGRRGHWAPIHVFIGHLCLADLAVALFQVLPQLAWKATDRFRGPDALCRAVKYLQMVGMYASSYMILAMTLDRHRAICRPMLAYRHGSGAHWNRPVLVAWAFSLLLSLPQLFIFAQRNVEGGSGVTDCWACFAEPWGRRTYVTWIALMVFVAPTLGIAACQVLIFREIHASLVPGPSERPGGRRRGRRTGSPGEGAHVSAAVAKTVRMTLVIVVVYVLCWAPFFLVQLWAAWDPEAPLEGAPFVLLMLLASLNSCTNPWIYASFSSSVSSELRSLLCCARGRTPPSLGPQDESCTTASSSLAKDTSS
Chain of Vasopressin V1a receptor (Microtus ochrogaster) (Q9WTV9 whole entry, looked up): as the sequence (Q9WTV9 whole entry) above

Structure (SMILES) | Ki (Vasopressin V1a receptor [2]) [nM] | logD at 0.05 h [3] | Ki (Vasopressin V2 receptor) [nM] | Ki (Oxytocin receptor) [nM] | Ki (Vasopressin V1a receptor [4]) [nM] | also measured
CS(=O)(=O)N1CCC(Oc2ccc(CC(=O)N3CCC(N4C(=O)CCc5ccccc54)CC3)c(OC/C=C\I)c2)CC1 | 16 | 2.18 | 580 | 5.7 | 530 | Ki (Vasopressin V1b receptor): 9600 nM; Activity [1]: Active
CS(=O)(=O)N1CCC(Oc2ccc(CC(=O)N3CCC(N4C(=O)CCc5ccccc54)CC3)c(OCC[18F])c2)CC1 |  |  |  |  |  | Drug uptake (Brain [5]): Active
CS(=O)(=O)N1CCC(Oc2ccc(CC(=O)N3CCC(N4C(=O)CCc5ccccc54)CC3)c(OC/C=C\[125I])c2)CC1 |  |  |  |  |  | Drug uptake (Thyroid gland [6]): 0.2 %ID; Drug uptake (Thyroid gland [7]): 0.32 %ID; Drug uptake (Thyroid gland [8]): 0.67 %ID; Drug uptake (Thyroid gland [9]): 0.05 %ID; Stability [10]: 15%
CS(=O)(=O)N1CCC(Oc2ccc(CC(=O)N3CCC(N4C(=O)CCc5ccccc54)CC3)c(OC/C=C/I)c2)CC1 | 1.7 | 2.36 | 1400 | 10 | 790 | 
CS(=O)(=O)N1CCC(Oc2ccc(CC(=O)N3CCC(N4C(=O)CCc5ccccc54)CC3)c(OC/C=C/[125I])c2)CC1 |  |  |  |  |  | Drug uptake (Thyroid gland [6]): 0.53 %ID; Drug uptake (Thyroid gland [7]): 0.81 %ID; Drug uptake (Thyroid gland [8]): 1.05 %ID; Drug uptake (Thyroid gland [9]): 0.19 %ID; Stability [10]: 15%
COc1cc(OC2CCN(S(C)(=O)=O)CC2)ccc1CC(=O)N1CCC(N2C(=O)CCc3ccccc32)CC1 | 78 | 2.25 | 3700 | 28 | 4800 | 
CS(=O)(=O)N1CCC(Oc2ccc(CC(=O)N3CCC(N4C(=O)CCc5ccccc54)CC3)c(OCCF)c2)CC1 | 9.4 | 2.02 | 1800 | 16 | 8700 | 
CS(=O)(=O)N1CCC(Oc2ccc(CC(=O)N3CCC(N4C(=O)CCc5ccccc54)CC3)c(O[11CH3])c2)CC1 |  |  |  |  |  | Drug uptake (Brain [11]): Not Active
CS(=O)(=O)N1CCC(Oc2ccc(CC(=O)N3CCC(N4C(=O)CCc5ccccc54)CC3)c(O)c2)CC1 |  |  |  | 78 |  | 
